Converted amounts (≈) assume the structure as drawn.
system: Enterococcus faecalis; experiment: Antibacterial activity against Enterococcus faecalis ATCC 29212; type: functional

Compared with `CCOC(=O)NC[C@H]1CN(c2ccc(-c3nnc4ncccn34)cc2)C(=O)O1`, `CC(=O)NC[C@H]1CN(c2ccc(-c3nnc4ncccn34)cc2)C(=O)O1` is lower in MIC: over 16 µg/mL for the first, 16 µg/mL (≈ 45.4 µM) for the second.

First: O=C(NC[C@H]1CN(c2ccc(-c3nnc4ncccn34)cc2)C(=O)O1)c1ccccc1
Second: O=C(CCl)NC[C@H]1CN(c2ccc(-c3nnc4ncccn34)cc2)C(=O)O1
The MIC of the first is higher: over 16 µg/mL for the first, 16 µg/mL (≈ 41.4 µM) for the second.

Compared with `CCC(=S)NC[C@H]1CN(c2ccc(-c3nnc4ncccn34)cc2)C(=O)O1`, `CCCC(=O)NC[C@H]1CN(c2ccc(-c3nnc4ncccn34)cc2)C(=O)O1` is higher in MIC: 4 µg/mL (≈ 10.5 µM) for the first, over 16 µg/mL for the second.

Going from `COCCNC(=S)NC[C@H]1CN(c2ccc(-c3nnc4ncccn34)cc2)C(=O)O1` to `CCCCNC(=S)NC[C@H]1CN(c2ccc(-c3nnc4ncccn34)cc2)C(=O)O1`, the MIC falls from over 16 µg/mL to 16 µg/mL (≈ 37.6 µM).

First: O=C(NC[C@H]1CN(c2ccc(-c3nnc4ncccn34)cc2)C(=O)O1)C1CC1
Second: O=C(NC[C@H]1CN(c2ccc(-c3nnc4ncccn34)cc2)C(=O)O1)C1CCC1
The MIC of the first is lower: 16 µg/mL (≈ 42.3 µM) for the first, over 16 µg/mL for the second.

`CC(C)CC(=O)NC[C@H]1CN(c2ccc(-c3nnc4ncccn34)cc2)C(=O)O1` showed an MIC of over 16 µg/mL.

system: Staphylococcus aureus; experiment: Antibacterial activity against Staphylococcus aureus ATCC 25923; type: functional

`CCOC(=O)NC[C@H]1CN(c2ccc(-c3nnc4ncccn34)cc2)C(=O)O1` and `CC(=O)NC[C@H]1CN(c2ccc(-c3nnc4ncccn34)cc2)C(=O)O1` are the same in MIC: 16 µg/mL (≈ 41.8 µM) for the first, 16 µg/mL (≈ 45.4 µM) for the second.

Going from `O=C(NC[C@H]1CN(c2ccc(-c3nnc4ncccn34)cc2)C(=O)O1)c1ccccc1` to `O=C(CCl)NC[C@H]1CN(c2ccc(-c3nnc4ncccn34)cc2)C(=O)O1`, the MIC falls from over 16 µg/mL to 4 µg/mL (≈ 10.3 µM).

Compared with `CCC(=S)NC[C@H]1CN(c2ccc(-c3nnc4ncccn34)cc2)C(=O)O1`, `CCCC(=O)NC[C@H]1CN(c2ccc(-c3nnc4ncccn34)cc2)C(=O)O1` is higher in MIC: 4 µg/mL (≈ 10.5 µM) for the first, over 16 µg/mL for the second.

Going from `COCCNC(=S)NC[C@H]1CN(c2ccc(-c3nnc4ncccn34)cc2)C(=O)O1` to `CCCCNC(=S)NC[C@H]1CN(c2ccc(-c3nnc4ncccn34)cc2)C(=O)O1`, the MIC falls from over 16 µg/mL to 16 µg/mL (≈ 37.6 µM).

Compared with `O=C(NC[C@H]1CN(c2ccc(-c3nnc4ncccn34)cc2)C(=O)O1)C1CC1`, `O=C(NC[C@H]1CN(c2ccc(-c3nnc4ncccn34)cc2)C(=O)O1)C1CCC1` is higher in MIC: 16 µg/mL (≈ 42.3 µM) for the first, over 16 µg/mL for the second.

Molecule `CC(C)CC(=O)NC[C@H]1CN(c2ccc(-c3nnc4ncccn34)cc2)C(=O)O1` has an MIC of over 16 µg/mL.

system: Escherichia coli; experiment: Antibacterial activity against Escherichia coli ATCC 25922; type: functional

`CCOC(=O)NC[C@H]1CN(c2ccc(-c3nnc4ncccn34)cc2)C(=O)O1` and `CC(=O)NC[C@H]1CN(c2ccc(-c3nnc4ncccn34)cc2)C(=O)O1` cannot be ordered by MIC: over 16 µg/mL for the first, over 16 µg/mL for the second.

`CC(=O)NC[C@H]1CN(c2ccc(N3CCOCC3)c(F)c2)C(=O)O1` [LINEZOLID] and `O=C(NC[C@H]1CN(c2ccc(-c3nnc4ncccn34)cc2)C(=O)O1)C1CCC1` cannot be ordered by MIC: over 16 µg/mL for the first, over 16 µg/mL for the second.

`O=C(NC[C@H]1CN(c2ccc(-c3nnc4ncccn34)cc2)C(=O)O1)c1ccccc1` and `O=C(CCl)NC[C@H]1CN(c2ccc(-c3nnc4ncccn34)cc2)C(=O)O1` cannot be ordered by MIC: over 16 µg/mL for the first, over 16 µg/mL for the second.

`CCC(=S)NC[C@H]1CN(c2ccc(-c3nnc4ncccn34)cc2)C(=O)O1` and `CCCC(=O)NC[C@H]1CN(c2ccc(-c3nnc4ncccn34)cc2)C(=O)O1` cannot be ordered by MIC: over 16 µg/mL for the first, over 16 µg/mL for the second.

`COCCNC(=S)NC[C@H]1CN(c2ccc(-c3nnc4ncccn34)cc2)C(=O)O1` and `CCCCNC(=S)NC[C@H]1CN(c2ccc(-c3nnc4ncccn34)cc2)C(=O)O1` cannot be ordered by MIC: over 16 µg/mL for the first, over 16 µg/mL for the second.

`O=C(NC[C@H]1CN(c2ccc(-c3nnc4ncccn34)cc2)C(=O)O1)C1CC1` and `CC(C)CC(=O)NC[C@H]1CN(c2ccc(-c3nnc4ncccn34)cc2)C(=O)O1` cannot be ordered by MIC: over 16 µg/mL for the first, over 16 µg/mL for the second.

system: Staphylococcus epidermidis; experiment: Antibacterial activity Staphylococcus epidermidis ATCC 12228; type: functional

Going from `CCOC(=O)NC[C@H]1CN(c2ccc(-c3nnc4ncccn34)cc2)C(=O)O1` to `CC(=O)NC[C@H]1CN(c2ccc(-c3nnc4ncccn34)cc2)C(=O)O1`, the MIC falls from over 16 µg/mL to 8 µg/mL (≈ 22.7 µM).

Going from `CC(=O)NC[C@H]1CN(c2ccc(N3CCOCC3)c(F)c2)C(=O)O1` [LINEZOLID] to `O=C(NC[C@H]1CN(c2ccc(-c3nnc4ncccn34)cc2)C(=O)O1)C1CCC1`, the MIC rises from 1 µg/mL (≈ 2.96 µM) to 16 µg/mL (≈ 40.8 µM) (16-fold).

Compared with `O=C(NC[C@H]1CN(c2ccc(-c3nnc4ncccn34)cc2)C(=O)O1)c1ccccc1`, `O=C(CCl)NC[C@H]1CN(c2ccc(-c3nnc4ncccn34)cc2)C(=O)O1` is lower in MIC: over 16 µg/mL for the first, 4 µg/mL (≈ 10.3 µM) for the second.

Going from `CCC(=S)NC[C@H]1CN(c2ccc(-c3nnc4ncccn34)cc2)C(=O)O1` to `CCCC(=O)NC[C@H]1CN(c2ccc(-c3nnc4ncccn34)cc2)C(=O)O1`, the MIC rises from 2 µg/mL (≈ 5.23 µM) to 16 µg/mL (≈ 42.1 µM) (8-fold).

`COCCNC(=S)NC[C@H]1CN(c2ccc(-c3nnc4ncccn34)cc2)C(=O)O1` and `CCCCNC(=S)NC[C@H]1CN(c2ccc(-c3nnc4ncccn34)cc2)C(=O)O1` are the same in MIC: 8 µg/mL (≈ 18.7 µM) for the first, 8 µg/mL (≈ 18.8 µM) for the second.

First: O=C(NC[C@H]1CN(c2ccc(-c3nnc4ncccn34)cc2)C(=O)O1)C1CC1
Second: CC(C)CC(=O)NC[C@H]1CN(c2ccc(-c3nnc4ncccn34)cc2)C(=O)O1
The MIC of the first is 2-fold lower: 8 µg/mL (≈ 21.1 µM) for the first, 16 µg/mL (≈ 40.6 µM) for the second.

system: Staphylococcus aureus; experiment: Antibacterial activity against methicillin-resistant Staphylococcus aureus ATCC 43300; type: functional
Method in brief: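 MIC determined following CLSI guideline M07-A8 (2009) for dilution susceptibility testing of aerobically growing bacteria.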

`CCOC(=O)NC[C@H]1CN(c2ccc(-c3nnc4ncccn34)cc2)C(=O)O1` and `CC(=O)NC[C@H]1CN(c2ccc(-c3nnc4ncccn34)cc2)C(=O)O1` are the same in MIC: 16 µg/mL (≈ 41.8 µM) for the first, 16 µg/mL (≈ 45.4 µM) for the second.

Going from `O=C(NC[C@H]1CN(c2ccc(-c3nnc4ncccn34)cc2)C(=O)O1)c1ccccc1` to `O=C(CCl)NC[C@H]1CN(c2ccc(-c3nnc4ncccn34)cc2)C(=O)O1`, the MIC falls from over 16 µg/mL to 4 µg/mL (≈ 10.3 µM).

Compared with `CCC(=S)NC[C@H]1CN(c2ccc(-c3nnc4ncccn34)cc2)C(=O)O1`, `CCCC(=O)NC[C@H]1CN(c2ccc(-c3nnc4ncccn34)cc2)C(=O)O1` is 8-fold higher in MIC: 2 µg/mL (≈ 5.23 µM) for the first, 16 µg/mL (≈ 42.1 µM) for the second.

Compared with `COCCNC(=S)NC[C@H]1CN(c2ccc(-c3nnc4ncccn34)cc2)C(=O)O1`, `CCCCNC(=S)NC[C@H]1CN(c2ccc(-c3nnc4ncccn34)cc2)C(=O)O1` is 2-fold lower in MIC: 16 µg/mL (≈ 37.4 µM) for the first, 8 µg/mL (≈ 18.8 µM) for the second.

First: O=C(NC[C@H]1CN(c2ccc(-c3nnc4ncccn34)cc2)C(=O)O1)C1CC1
Second: O=C(NC[C@H]1CN(c2ccc(-c3nnc4ncccn34)cc2)C(=O)O1)C1CCC1
The MIC of the first is 2-fold lower: 8 µg/mL (≈ 21.1 µM) for the first, 16 µg/mL (≈ 40.8 µM) for the second.

`CC(C)CC(=O)NC[C@H]1CN(c2ccc(-c3nnc4ncccn34)cc2)C(=O)O1` showed an MIC of 16 µg/mL (≈ 40.6 µM).
